GAA850 FXN act: increases GAA850 frataxin promoter reporter activity; HEK293 lucGAA850 FXN promoter luciferase reporter, 24 h; percent of 10 µM SAHA response; actives 0.56% (n = 360,000); AID 540364; activation, % at 6 µM;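 active means activation above the average of all compounds screened plus 3 SD, cutoff fixed separately per campaign, cut at about 7.5% in these data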;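 further: 0% = DMSO wells and 100% = 10 µM SAHA wells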
APJ antagonist: APJ receptor antagonism | AID 2521 | CHO-K1 APJ beta-arrestin complementation, luminescence | P35414 | inhibition, % at 20 µM | actives 0.32% (n = 330,000);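 active means inhibition above about 40% at 20 µM, limit read from the data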;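 further: cells challenged with 10 nM apelin-13 agonist together with compound; plate controls were apelin-13 plus DMSO wells for no effect and DMSO wells lacking apelin-13 for full effect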
Target sequence (P35414 whole entry, looked up): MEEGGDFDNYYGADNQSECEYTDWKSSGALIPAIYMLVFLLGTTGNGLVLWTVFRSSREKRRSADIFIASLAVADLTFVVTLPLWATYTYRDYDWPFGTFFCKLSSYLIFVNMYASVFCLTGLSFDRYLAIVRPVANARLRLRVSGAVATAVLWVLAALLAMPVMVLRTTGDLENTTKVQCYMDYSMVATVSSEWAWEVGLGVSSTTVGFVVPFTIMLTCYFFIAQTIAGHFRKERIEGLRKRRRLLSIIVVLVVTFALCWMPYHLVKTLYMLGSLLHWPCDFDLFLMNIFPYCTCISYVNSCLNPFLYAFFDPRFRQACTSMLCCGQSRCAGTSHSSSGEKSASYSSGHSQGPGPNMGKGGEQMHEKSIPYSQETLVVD
CCR6 antag: CCR6 (human) receptor antagonism | P51684 | AID 493098 | inhibition, % at 20 µM | CHO-K1 CCR6 PathHunter beta-arrestin, luminescence, CCL20-stimulated | actives 0.49% (n = 340,000);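 active means compounds whose inhibition of the agonist-driven luminescence signal at 20 µM reaches about 50%, limit read from the data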;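 further: cells stimulated with CCL20 at 14 nM final; plate controls were DMSO with CCL20 for no effect and DMSO without agonist for full effect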
EBI2 block: blocks human EBI2 receptor beta-arrestin signaling. P32249. EBI2 beta-arrestin recruitment, luminescence, 7a,25-OHC stimulated. inhibition, % at 5 µM. actives 0.81% (n = 360,000). AID 651636; in the data active means inhibition above about 38%;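 further: enzyme fragment complementation signal reports receptor beta-arrestin coupling in cells; 0% = agonist plus DMSO wells and 100% = wells without agonist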
CXCR6 block: CXCR6 (human) receptor inhibition | O00574 | CHO-K1 PathHunter CXCR6 beta-arrestin, luminescence | inhibition, % at 20 µM | actives 0.36% (n = 360,000); in the data active means inhibition above about 34%, passing the limit was not always enough;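 further: antagonist mode with CXCL16 agonist at 10 nM final; 0% = 10 nM CXCL16 with DMSO and 100% = unstimulated wells without agonist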
APJ ag: agonists of human APJ apelin receptor; P35414; CHO-K1 APJ PathHunter beta-arrestin, luminescence; 0% DMSO wells, 100% apelin; activation, % at 20 µM; actives 0.11% (n = 330,000);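 active means activation more than six SD over the plate average, tested at 20 µM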;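 further: 0% = DMSO alone and 100% = apelin-13 at 10 nM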
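Test system – PathHunter CHO-K1 APJ (AGTRL-1) beta-arrestin reporter cells · Input – 1000 cells/well · Compound – single test compound dose, 20 µM final, 1% DMSO · Times – compound stimulation 90 min at 25 °C, detection 60 min · Technique – beta-gal luminescence · Read-out basis – APJ–arrestin association signal · Control set – negative DMSO alone, positive Apelin-13 at 10 nM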
GAA30 counter: activates GAA30 frataxin promoter, counter-screen for GAA850 activators | activation, % at 6 µM | shares compounds with GAA850 FXN act | actives 66% (n = 1,900) | HEK293 lucGAA30 FXN promoter luciferase, 24 h; DMSO = 0%, 5 µM ipriflavone = 100%;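 active means mean activation above the mean of solvent-only control wells plus 3 SD, cut at about 22% in these data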;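 further: counterscreen of GAA850 promoter hits where activity marks nonselective or luminescence artifacts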
FXN GAA850 conf: confirmation of GAA850 frataxin (FXN) promoter activators | shares compounds with GAA850 FXN act | HEK293 lucGAA850 FXN promoter luciferase reporter, 24 h; 100% = activation by SAHA | activation, % at 6 µM | actives 86% (n = 1,900) | AID 588351;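 active means mean activation above a set limit taken from the primary screen, cut at about 8% in these data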;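 further: 0% = DMSO wells and 100% = 10 µM SAHA wells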
* hit, by the source's call; . = no result shown. The list is not random: actives were taken first. Their share in the collection is about 2%.

SMILES	GAA850 FXN act	APJ antagonist	CCR6 antag	EBI2 block	CXCR6 block	APJ ag	GAA30 counter	FXN GAA850 conf
CS(=O)(=O)Nc1ccc2c(c1)[C@H]1C[C@H](CC(=O)NCc3cccc(F)c3)O[C@@H](CO)[C@H]1O2	-1	.	.	-1	6	.	.	.
Cc1cc(C(=O)Cn2ncc(Cl)c(Cl)c2=O)c(C)n1CC(F)(F)F	14*	12	19	14	8	-3	21	22*
CCOC(=O)N1CCN(C(=O)c2ccc(NS(C)(=O)=O)cc2)CC1	9.4*	26	5	-4	3	-1	27*	17*
CCN1C(=O)[C@H]2[C@@H](c3ccc(C)cc3)N[C@]3(CCCN(Cc4ccco4)C3=O)[C@H]2C1=O	-1	.	.	-7	0	.	.	.
COc1ccc(N2CCN(C(=O)c3ccc(CNS(=O)(=O)c4ccc(C)cc4)cc3)CC2)cc1	-1	-6	9	3	3	-5	.	.
COc1ccc(C(=O)/C=C/Nc2cccc(C)n2)cc1OC	11*	-18	-5	3	4	2	117*	46*
CCCCCCCCN1C(=O)[C@H](CC(=O)NCc2cccc(C(F)(F)F)c2)C[C@@]2(C(=O)OCC)CCCC=C12	.	.	.	13	0	.	.	.
O=c1c(Cl)c(NCCCO)cnn1-c1nc2ccccc2[nH]1	29*	9	10	1	22	0	61*	54*
CC1CC(C)(C)Nc2ccc(N=O)cc21 (centres undefined)	13*	.	-5	13	12	.	58*	67*
COc1cccc(CN(C)C(=O)CSc2nc3ccccc3[nH]2)c1OC	1	6	18	-1	-6	-2	.	.
Fc1ccc(Nc2nc(NCc3ccccc3)nc3ccsc23)cc1	0	.	.	0	-16	.	.	.
COc1ccc(CC(=O)Nc2ccc(N3CCCC3)c(C)c2)cc1	-1	-32	5	-4	6	-2	.	.
CC(C)C[C@@H](CO)N1CCN(Cc2cccc(C#N)c2)CCC1=O	-1	-10	3	0	-8	0	.	.
CC(=O)N1CN(S(=O)(=O)c2ccc(C)cc2)CC1C (centres undefined)	12*	-12	-3	-9	-1	-2	12	4
CC(C)c1ccc(N(C(=O)c2csnn2)C(C(=O)NC2CCCC2)c2ccncc2)cc1 (centres undefined)	20*	1	5	4	4	0	67*	24*
CCOc1ccc(S(=O)(=O)NCCC(=O)OCC(=O)NC(=O)c2cccn2C)cc1	-1	2	-11	1	-11	-3	.	.
CC(C)c1ccc(OCC(=O)N2CCCCCC2)c(Br)c1	7.8*	-9	19	-8	-6	0	86*	29*
CCOc1ccc(C(=O)N2CCN(c3ccccn3)CC2)cc1	2	8	5	15	-3	-2	.	.
CCN(CC)c1ccc(C(=C2C=CC(=[N+](CC)CC)C=C2)c2ccc(S(=O)(=O)O)cc2S(=O)(=O)[O-])cc1	-1	.	23	3	24	.	.	.
Cc1cc(S(=O)(=O)c2ccc([N+](=O)[O-])cn2)ccc1Br	-4	-35	-6	13	16	19	.	.
CC1(C)CC(=O)c2c(O)cc(OCc3ccc(Br)cc3)cc2O1	9.4*	1	2	16	10	-7	99*	36*
C/C(=N\N=C\c1ccccc1F)c1nnn(-c2nonc2N)c1C	10*	8	7	-7	2	-2	88*	31*
CCOC(=O)c1c(C)nc2c3ccccc3ccn12	8.1*	26	-8	-5	-15	8	118*	44*
COc1ccc(OC)c(NC(=O)C2(C)CCN2C(=O)C2(c3ccccc3)CCCC2)c1 (centres undefined)	0	.	.	33	4	.	.	.
Cc1cc(C)c2c(N)c3cccc(C)c3nc2n1	8.0*	.	20	0	8	.	12	143*
SMILES	GAA850 FXN act	APJ antagonist	CCR6 antag	EBI2 block	CXCR6 block	APJ ag	GAA30 counter	FXN GAA850 conf
O=C(Nc1ccc(N2CCOCC2)cc1)c1csc([C@@H]2C[C@H](O)[C@@H](CO)O2)n1	3	.	.	-5	-3	.	.	.
COc1ccc(-c2noc(=O)n2Cc2ccccc2Cl)cc1	0	-7	9	21	-10	-2	.	.
COc1cc(OC)nc(Nc2nc(C(N)CCc3ccccc3)cs2)n1 (centres undefined)	9.0*	.	.	-7	2	.	21	17*
Cc1ccc(-c2nc3ccc(Cl)cn3c2Cc2cccc(Cl)c2)cc1	.	.	.	18	11	.	.	.
Cc1cccc(-c2nnc(SCC(=O)N3CCOCC3)o2)c1	4	36	4	-9	7	-1	.	.
C=CCn1c2ccccc2c(=O)c2cc(C#Cc3ccccn3)ccc21	9.0*	-4	6	8	14	3	140*	44*
Cc1ccc(NC(=O)[C@@H]2O[C@H](CO)[C@H](O)[C@H](O)[C@H]2O)cc1C(F)(F)F	1	.	.	2	1	.	.	.
CCCCC1CCC(C(=O)N(CCC(C)C)c2c(N)n(CCCC)c(=O)[nH]c2=O)CC1 (centres undefined)	1	.	.	-8	-3	.	.	.
CCOc1ccccc1C(=O)N/N=C/c1c[nH]c2ccccc12	8.2*	-11	2	-10	1	4	27*	8.9*
CCOC(=O)C1=CCC(c2ccccc2C(F)(F)F)N(S(=O)(=O)c2ccc(C)cc2)C1 (centres undefined)	.	.	.	3	3	.	.	.
Cc1ccccc1-c1ccc2c(c1)O[C@@H](CN(C)C(=O)Nc1ccc(C(F)(F)F)cc1)[C@H](C)CN([C@@H](C)CO)S2(=O)=O	-6	.	.	18	17	.	.	.
CCOC(=O)CSc1nc(N)c(C#N)c(-c2ccc(OCC)cc2)c1C#N	13*	-4	17	9	8	-6	12	9.1*
COC(=O)CN1C(c2ccc(Cl)cc2)=Nc2ccc(Cl)cc2C1c1ccccc1 (centres undefined)	13*	8	19	18	12	-3	14	11*
O=C(c1ccc(C23CC4CC(CC(C4)C2)C3)o1)N1CCOCC1	9.7*	-9	8	-48	2	-3	34*	22*
COc1cccc(C(=O)Oc2c(CN3CCOCC3)cc(Cl)c3cccnc23)c1	8.2*	10	31	29	36	-6	16	8.3*
CCOC(=O)c1c(-c2ccc(F)cc2)csc1NC(=O)CN1C(=O)NC2(CCCCC2C)C1=O (centres undefined)	13*	20	10	0	9	-3	9	18*
